From article PMC2696058 (Bioorganic & medicinal chemistry, 2009)

Tests used:
N^5CAIR synthetase = N^5CAIR synthetase (Escherichia coli, UniProt P09029); assay: Kinetic analysis, PK/LDH coupled ATPase assay; type: biochemical; conditions: for Inhibition of N^5CAIR synthetase by DMSO (non-aqueous) solutions: compound added as DMSO solution, not aqueous solution; for Mode of inhibition with respect to AIR / Mode of inhibition with respect to ATP: steady-state kinetics; for Mode of inhibition with respect to AIR: varied AIR; for Mode of inhibition with respect to ATP: varied ATP
[1] = Decomposition of compound solutions followed by TLC; type: physicochemical; conditions: aqueous solution
[2] = target: T1, human AIR carboxylase:SAICAR synthetase (Homo sapiens, UniProt P22234); assay: Coupled assay against human bifunctional enzyme; type: biochemical; conditions: 200 μM compound, both activities assayed simultaneously
T1 sequence (P22234 1-425): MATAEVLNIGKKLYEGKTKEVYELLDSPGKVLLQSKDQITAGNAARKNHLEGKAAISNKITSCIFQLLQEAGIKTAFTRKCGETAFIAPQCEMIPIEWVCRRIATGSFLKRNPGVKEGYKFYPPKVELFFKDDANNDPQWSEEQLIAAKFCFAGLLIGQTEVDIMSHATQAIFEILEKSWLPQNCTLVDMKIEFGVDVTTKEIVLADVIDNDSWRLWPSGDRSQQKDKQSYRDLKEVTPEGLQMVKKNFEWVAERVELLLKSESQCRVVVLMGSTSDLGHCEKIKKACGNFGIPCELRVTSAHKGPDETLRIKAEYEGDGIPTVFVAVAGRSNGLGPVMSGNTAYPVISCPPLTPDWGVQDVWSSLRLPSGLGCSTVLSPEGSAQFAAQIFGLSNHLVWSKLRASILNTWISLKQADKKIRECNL
Method in brief: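 His-tagged human bifunctional AIR carboxylase:SAICAR synthetase, expressed from a pET22b vector and purified on a cobalt affinity column, >95% pure by SDS-PAGE. The carboxylase and synthetase activities were measured together in one coupled assay, following a method previously described for the Gallus gallus bifunctional enzyme.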

Sequence of N^5CAIR synthetase (P09029 whole entry): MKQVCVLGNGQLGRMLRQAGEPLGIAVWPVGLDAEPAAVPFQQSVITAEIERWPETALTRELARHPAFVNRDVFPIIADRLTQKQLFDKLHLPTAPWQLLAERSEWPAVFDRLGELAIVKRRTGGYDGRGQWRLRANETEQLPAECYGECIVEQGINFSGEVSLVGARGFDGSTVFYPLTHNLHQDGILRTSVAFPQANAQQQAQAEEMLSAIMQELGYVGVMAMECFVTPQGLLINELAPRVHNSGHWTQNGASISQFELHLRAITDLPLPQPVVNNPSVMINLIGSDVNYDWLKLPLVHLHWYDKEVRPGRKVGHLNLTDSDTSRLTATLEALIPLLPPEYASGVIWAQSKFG

## Cc1nonc1NC1(O)C(=O)c2ccccc2C1=O [Compound 1]
N^5CAIR synthetase
  Inhibition of N^5CAIR synthetase by DMSO (non-aqueous) solutions: neither compound resulted in inhibition
[1]
  Time to complete decomposition to ninhydrin: approximately 30 minutes

## Cc1nc(NC2(O)C(=O)c3ccccc3C2=O)cs1 [Compound 2]
N^5CAIR synthetase
  Inhibition of N^5CAIR synthetase by DMSO (non-aqueous) solutions: neither compound resulted in inhibition
[1]
  Time to complete decomposition to ninhydrin: around 45 minutes

## CCN(CC)C(=O)CN1C(=O)C(=O)c2ccccc21 [Compound 7]
N^5CAIR synthetase
  Mode of inhibition with respect to AIR: non-competitive
  Mode of inhibition with respect to ATP: non-competitive
[2]
  Inhibition of either enzymatic activity (AIR carboxylase, SAICAR synthetase): no inhibition

## CCOC(=O)c1noc(C)c1-c1csc(CS(=O)(=O)c2ccc(Cl)cc2)n1 [Compound 13]
N^5CAIR synthetase
  Mode of inhibition with respect to AIR: competitive
  Mode of inhibition with respect to ATP: uncompetitive
[2]
  Inhibition of either enzymatic activity (AIR carboxylase, SAICAR synthetase): no inhibition

## Cc1cc2nc3c(=O)[nH]c(=O)nc-3n(C[C@H](O)[C@H](O)[C@H](O)CO)c2cc1C [Compound 14, riboflavin]
N^5CAIR synthetase
  Mode of inhibition with respect to AIR: noncompetitive
  Mode of inhibition with respect to ATP: noncompetitive
[2]
  Inhibition of either enzymatic activity (AIR carboxylase, SAICAR synthetase): no inhibition
